Assay outcomes (PubChem BioAssay)
CSC inhib = cancer stem cell inhibition; inhibition, % at 7.5 µM; 300,000 compounds, 1.1% hits; cancer stem cell-like cells viability, luminescence; in the data active means inhibition above about 75%; tested in HMLE shEcad cells
PglD DTNB = inhibitors of Campylobacter jejuni PglD acetyltransferase; purified PglD enzyme, DTNB colorimetric CoA detection; inhibition, % at 12.5 µM; 360,000 compounds, 0.098% hits; in the data active means inhibition above about 16%, passing the limit was not always enough
PfHsp90 set2 = growth inhibition of yeast expressing Plasmodium Hsp90; S. cerevisiae expressing PfHsp90, BacTiter-Glo ATP, 48 h; yeast lacking PDR1 and PDR3 efflux regulators; inhibition, % at 9.4 µM; 310,000 compounds, 0.32% hits; AID 504621;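 active means every replicate shows inhibition above about 80%, whatever the replicate mean, limit read from the data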
Rtt109 Vps75 = C. albicans Rtt109 histone acetyltransferase inhibition | 330,000 compounds, 0.16% hits | AID 540336 | purified Rtt109/Vps75, ThioGlo CoA-SH fluorescence, 4 h | inhibition, % at 34.9 µM;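 active means inhibition of at least 50% in every replicate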
Target sequence (Q5AAJ8 whole entry, looked up): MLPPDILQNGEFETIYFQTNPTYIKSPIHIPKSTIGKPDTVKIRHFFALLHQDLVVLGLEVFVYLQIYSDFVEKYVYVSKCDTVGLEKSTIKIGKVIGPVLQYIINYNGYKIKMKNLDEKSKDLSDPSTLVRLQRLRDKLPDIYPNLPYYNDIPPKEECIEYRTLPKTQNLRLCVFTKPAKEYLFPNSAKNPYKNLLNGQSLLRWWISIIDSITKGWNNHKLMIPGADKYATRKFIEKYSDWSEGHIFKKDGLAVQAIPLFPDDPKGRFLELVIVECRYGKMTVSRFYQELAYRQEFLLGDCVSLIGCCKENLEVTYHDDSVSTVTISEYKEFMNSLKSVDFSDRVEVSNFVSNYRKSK
SKKanGAS inh = inhibitors of SKKanGAS S. pyogenes growth in kanamycin (SK-promoter or general growth effect); BacTiter-Glo, 6 h; inhibition, % at 7.5 µM; AID 1662; 300,000 compounds, 1.3% hits;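 active means mean replicate score, as percent of positive control median, at least 50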;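 further: strain carries kanamycin resistance gene driven by streptokinase promoter and grows in 40 µg/ml kanamycin; loss of luminescence reflects streptokinase promoter inhibition or plain growth inhibition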
FN deposit inh = fibronectin deposition inhibition; AH1F fibroblasts, Alexa488-fibronectin deposition fluorescence, overnight; inhibition, % at 12.6 µM; 350,000 compounds, 0.086% hits; AID 743247;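 active means mean inhibition across replicates of 30% or more, regardless of how many single replicates reach that level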
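Assay system: AH1F fibroblasts assembling fluorescent fibronectin matrix; Amount: 10000 AH1F cells per well; Buffer or medium: DMEM, 2% serum; Probe or stimulus: Alexa488-fibronectin, 24 nM final in well; Doses: single compound dose, delivered by pin transfer; Incubation: 1 h adhesion, overnight exposure; Measured by: fluorescence 485/525 nm; Read-out: fibronectin deposition inhibition.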
PglD inh SP = confirmation of Campylobacter jejuni PglD acetyltransferase inhibitors | Purified C. jejuni PglD, DTNB absorbance 412 nm | shares compounds with PglD DTNB | AID 743156 | 320 tested, under 10 active | inhibition, % at 20 µM;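 active means mean inhibition across replicates of at least 20% with every single replicate also at 20% or more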;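 further: initial rate of CoA release by acetyl transfer from AcCoA to the UDP-4-amino sugar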
A number is an active result; - = inactive; . = no result given. Sampled rows, rich in hits. Any-hit rate of the full collection: about 1.7%.

SMILES	CSC inhib	PglD DTNB	PfHsp90 set2	Rtt109 Vps75	SKKanGAS inh	FN deposit inh	PglD inh SP
C=CCn1c(O)c(C=NC2CCN(Cc3ccccc3)CC2)c(=O)[nH]c1=O	-	20	-	-	-	-	-
COc1ccc(C#Cc2ccc([C@H]3[C@@H](CO)N4CCCCN(C(=O)Cc5ccccc5)C[C@@H]34)cc2)cc1	.	-	.	.	.	.	.
CC(=O)NC1CC2CCCC(C1)N2 (centres undefined)	.	27	-	-	-	-	-
CCCNC(=O)N1[C@@H]2Cn3c(ccc(-c4ccccc4OC)c3=O)[C@H]1[C@@H](C(=O)O)[C@@H]2CO	.	-	.	.	.	.	.
CCCC(C)C1C(C#N)=C(N)Oc2c1c(=O)oc1ccccc21 (centres undefined)	-	24	-	-	-	.	-
